What all share (assay type): cell-based
Assay [1] has as its target Y-box-binding protein 1 (Homo sapiens) (UniProt P67809). The experiment in a line: Binding affinity to YBX1 in human NCI-H23 cells at 1 uM by mass spectrometry based pull down assay.
Assay [2] addresses Peroxiredoxin-6 (Homo sapiens) (UniProt P30041). The assay is described as follows: Binding affinity to PRDX6 in human NCI-H23 cells at 1 uM by mass spectrometry based pull down assay.
Assay [3] addresses T1, Serine/threonine-protein kinase 4 (Homo sapiens) (UniProt Q13043).
T1 sequence (whole entry): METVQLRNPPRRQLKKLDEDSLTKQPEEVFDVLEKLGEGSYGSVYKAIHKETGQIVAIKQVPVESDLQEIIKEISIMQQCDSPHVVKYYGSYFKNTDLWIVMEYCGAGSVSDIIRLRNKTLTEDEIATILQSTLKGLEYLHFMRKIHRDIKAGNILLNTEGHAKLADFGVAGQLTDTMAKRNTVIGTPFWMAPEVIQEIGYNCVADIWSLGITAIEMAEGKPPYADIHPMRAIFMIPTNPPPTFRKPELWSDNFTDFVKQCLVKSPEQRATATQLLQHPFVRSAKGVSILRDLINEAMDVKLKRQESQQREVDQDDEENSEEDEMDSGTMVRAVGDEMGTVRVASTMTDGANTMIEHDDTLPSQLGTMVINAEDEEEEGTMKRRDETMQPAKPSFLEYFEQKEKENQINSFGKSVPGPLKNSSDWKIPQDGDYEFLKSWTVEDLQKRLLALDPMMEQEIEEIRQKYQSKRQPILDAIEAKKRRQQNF
The assay is described as follows: Binding affinity to STK4 in human NCI-H23 cells at 1 uM by mass spectrometry based pull down assay.

Assay [4] addresses Cytosolic iron-sulfur assembly component 2B (Homo sapiens) (UniProt Q9Y3D0). The assay is described as follows: Binding affinity to FAM96B in human NCI-H23 cells at 1 uM by mass spectrometry based pull down assay.
The target of assay [5] is T2, 80S Ribosome (Homo sapiens) (UniProt P08865+P42677+P62753+P15880+P23396+P61247+P62701+P22090+P46782+P62081+P62241+P46781+P46783+P62280+P25398+P62277+P62263+P62841+P62244+P62249+P08708+P62269+P39019+P60866+P63220+P62266+P62847+P62851+P62854+P62979+P62857+P62273+P62861+P39023+P36578+P46777+Q02878+P18124+P62424+P62917+P32969+P27635+P62906+P62913+P30050+P26373+P40429+P50914+P61313+P18621+Q07020+Q02543+P84098+P46778+P35268+P62829+P62750+P83731+P61254+P61353+P46776+P46779+P47914+P62888+P62899+P62910+P49207+P42766+P18077+Q9Y3U8+P83881+P61927+P61513+P63173+P62891+P62945+P05388+P05386). The experiment in a line: Binding affinity to RPS11 in human NCI-H23 cells at 1 uM by mass spectrometry based pull down assay.

Assay [6] has as its target Actin-related protein 3 (Homo sapiens) (UniProt P61158). The experiment in a line: Binding affinity to ACTR3 in human NCI-H358 cells at 1 uM by mass spectrometry based pull down assay. The method in brief: (§1)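 NCI-H23 or NCI-H358 cells were grown and lysed. Lysates were incubated overnight at 4 °C with 1 μM biotinylated covalent probe or DMSO, then pulled down on streptavidin beads. Proteins were run on polyacrylamide gels and stained with Coomassie. Bands were excised, digested and identified by mass spectrometry.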

In assay [7] the target is T3, Serine/threonine-protein kinase Nek9 (Homo sapiens) (UniProt Q8TD19).
T3 sequence (whole entry): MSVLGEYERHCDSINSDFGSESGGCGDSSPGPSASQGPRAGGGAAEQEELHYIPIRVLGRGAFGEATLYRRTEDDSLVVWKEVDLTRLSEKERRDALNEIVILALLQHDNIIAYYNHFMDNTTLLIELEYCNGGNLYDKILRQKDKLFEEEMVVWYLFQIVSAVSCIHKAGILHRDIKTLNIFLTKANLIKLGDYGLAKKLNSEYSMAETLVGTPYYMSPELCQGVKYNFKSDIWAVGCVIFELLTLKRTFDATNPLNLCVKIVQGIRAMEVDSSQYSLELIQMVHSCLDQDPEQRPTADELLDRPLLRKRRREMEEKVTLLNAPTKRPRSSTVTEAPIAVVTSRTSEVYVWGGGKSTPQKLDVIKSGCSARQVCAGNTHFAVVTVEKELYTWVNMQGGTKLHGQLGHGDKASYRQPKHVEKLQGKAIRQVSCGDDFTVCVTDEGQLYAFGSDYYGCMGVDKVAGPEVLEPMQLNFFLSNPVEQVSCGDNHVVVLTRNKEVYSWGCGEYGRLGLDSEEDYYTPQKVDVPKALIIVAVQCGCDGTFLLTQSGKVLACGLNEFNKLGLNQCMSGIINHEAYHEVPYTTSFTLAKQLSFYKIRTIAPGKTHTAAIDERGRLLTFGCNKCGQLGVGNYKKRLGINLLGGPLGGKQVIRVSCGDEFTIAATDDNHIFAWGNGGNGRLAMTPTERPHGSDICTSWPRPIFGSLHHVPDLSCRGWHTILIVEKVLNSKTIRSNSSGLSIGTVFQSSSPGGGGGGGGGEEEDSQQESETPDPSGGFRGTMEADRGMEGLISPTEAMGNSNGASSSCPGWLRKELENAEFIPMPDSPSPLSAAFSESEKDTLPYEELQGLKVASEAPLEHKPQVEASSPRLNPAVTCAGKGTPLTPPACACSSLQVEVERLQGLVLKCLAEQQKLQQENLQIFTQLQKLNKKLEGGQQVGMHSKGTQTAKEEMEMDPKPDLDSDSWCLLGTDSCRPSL
The experiment in a line: Binding affinity to NEK9 in human NCI-H358 cells at 1 uM by mass spectrometry based pull down assay.

In assay [8] the target is T2, 80S Ribosome (Homo sapiens). The experiment in a line: Binding affinity to RPL5 in human NCI-H358 cells at 1 uM by mass spectrometry based pull down assay.
The target in assay [9] is Very-long-chain 3-oxoacyl-CoA reductase (Homo sapiens) (UniProt Q53GQ0). The assay is described as follows: Binding affinity to HSD17B12 in human NCI-H358 cells at 1 uM by mass spectrometry based pull down assay.
Chain of Very-long-chain 3-oxoacyl-CoA reductase (Homo sapiens) (Q53GQ0 whole entry): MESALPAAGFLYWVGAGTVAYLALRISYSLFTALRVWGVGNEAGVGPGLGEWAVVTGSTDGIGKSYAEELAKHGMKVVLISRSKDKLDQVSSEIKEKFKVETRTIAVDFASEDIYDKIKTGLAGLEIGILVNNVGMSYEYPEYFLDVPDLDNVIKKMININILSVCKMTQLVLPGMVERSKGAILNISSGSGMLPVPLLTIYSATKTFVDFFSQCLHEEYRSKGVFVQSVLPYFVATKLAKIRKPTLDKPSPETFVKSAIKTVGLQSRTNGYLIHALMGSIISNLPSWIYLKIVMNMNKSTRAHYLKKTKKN
For assay [10], the target named is Long-chain-fatty-acid--CoA ligase 1 (Homo sapiens) (UniProt P33121). The experiment in a line: Binding affinity to ACSL1 in human NCI-H358 cells at 1 uM by mass spectrometry based pull down assay. The method in brief:
as §1

Assay [11] concerns the target DnaJ homolog subfamily A member 1 (Homo sapiens) (UniProt P31689). The experiment in a line: Binding affinity to DNAJA1 in human NCI-H358 cells at 1 uM by mass spectrometry based pull down assay.
Assay [12] addresses Hepatocyte growth factor receptor (Homo sapiens) (UniProt P08581). The assay is described as follows: Inhibition of MET in human SKCO1 cells at 1 uM after 4 hrs using biotin labeled TGAKLPVK probe by mass-spectrometric analysis relative to control.

Calls of active or inactive are those of the source. The calls are words filed in the database; no cut-off is given here.

Chain of Hepatocyte growth factor receptor (Homo sapiens) (P08581 whole entry): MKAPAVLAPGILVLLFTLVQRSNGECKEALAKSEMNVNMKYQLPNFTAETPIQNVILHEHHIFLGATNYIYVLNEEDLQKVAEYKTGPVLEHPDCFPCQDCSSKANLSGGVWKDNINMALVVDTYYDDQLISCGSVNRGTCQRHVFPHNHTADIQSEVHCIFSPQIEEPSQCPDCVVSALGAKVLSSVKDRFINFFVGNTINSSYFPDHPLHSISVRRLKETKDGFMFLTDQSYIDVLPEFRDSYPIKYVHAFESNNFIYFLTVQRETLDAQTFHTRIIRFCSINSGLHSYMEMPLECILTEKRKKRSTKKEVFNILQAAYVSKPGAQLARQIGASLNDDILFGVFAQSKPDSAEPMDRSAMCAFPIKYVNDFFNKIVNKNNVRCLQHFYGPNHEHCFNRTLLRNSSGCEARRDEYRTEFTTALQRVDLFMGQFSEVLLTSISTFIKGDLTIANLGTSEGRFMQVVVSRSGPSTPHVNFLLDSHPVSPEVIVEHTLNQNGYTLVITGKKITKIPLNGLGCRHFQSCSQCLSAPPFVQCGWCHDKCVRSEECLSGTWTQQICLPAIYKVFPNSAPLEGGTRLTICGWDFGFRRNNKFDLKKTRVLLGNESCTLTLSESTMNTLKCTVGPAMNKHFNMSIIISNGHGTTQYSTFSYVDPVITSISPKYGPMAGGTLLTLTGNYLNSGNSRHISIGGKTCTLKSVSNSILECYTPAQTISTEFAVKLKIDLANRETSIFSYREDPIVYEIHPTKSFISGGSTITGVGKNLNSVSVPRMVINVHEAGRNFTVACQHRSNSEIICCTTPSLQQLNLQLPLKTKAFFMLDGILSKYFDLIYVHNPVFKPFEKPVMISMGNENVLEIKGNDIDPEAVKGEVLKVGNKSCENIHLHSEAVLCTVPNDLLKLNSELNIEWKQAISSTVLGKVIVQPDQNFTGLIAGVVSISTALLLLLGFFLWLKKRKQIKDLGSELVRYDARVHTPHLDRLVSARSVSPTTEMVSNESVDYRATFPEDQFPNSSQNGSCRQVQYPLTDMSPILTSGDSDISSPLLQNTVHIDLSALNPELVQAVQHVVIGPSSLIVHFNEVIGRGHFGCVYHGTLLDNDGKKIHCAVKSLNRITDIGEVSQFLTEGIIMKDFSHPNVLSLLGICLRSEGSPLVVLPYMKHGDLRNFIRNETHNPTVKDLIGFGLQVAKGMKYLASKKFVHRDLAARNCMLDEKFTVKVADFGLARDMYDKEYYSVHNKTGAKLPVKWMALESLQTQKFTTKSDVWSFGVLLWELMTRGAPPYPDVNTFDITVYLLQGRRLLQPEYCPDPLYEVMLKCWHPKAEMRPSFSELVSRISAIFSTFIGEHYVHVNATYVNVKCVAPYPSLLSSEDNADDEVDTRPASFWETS
Chain of Cytosolic iron-sulfur assembly component 2B (Homo sapiens) (Q9Y3D0 whole entry): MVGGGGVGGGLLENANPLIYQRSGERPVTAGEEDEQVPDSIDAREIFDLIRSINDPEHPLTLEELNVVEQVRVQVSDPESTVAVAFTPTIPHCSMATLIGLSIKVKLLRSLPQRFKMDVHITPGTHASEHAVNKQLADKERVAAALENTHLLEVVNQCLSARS
Chain of Y-box-binding protein 1 (Homo sapiens) (P67809 whole entry): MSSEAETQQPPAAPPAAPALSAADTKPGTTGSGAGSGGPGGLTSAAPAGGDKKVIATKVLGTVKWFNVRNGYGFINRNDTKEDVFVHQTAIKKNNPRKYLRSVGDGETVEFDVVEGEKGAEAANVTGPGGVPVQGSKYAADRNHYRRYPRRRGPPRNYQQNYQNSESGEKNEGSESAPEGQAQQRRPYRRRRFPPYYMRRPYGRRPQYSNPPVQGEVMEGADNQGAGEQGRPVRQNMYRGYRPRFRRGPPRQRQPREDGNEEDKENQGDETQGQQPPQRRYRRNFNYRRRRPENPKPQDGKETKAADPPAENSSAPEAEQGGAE
Chain of DnaJ homolog subfamily A member 1 (Homo sapiens) (P31689 whole entry): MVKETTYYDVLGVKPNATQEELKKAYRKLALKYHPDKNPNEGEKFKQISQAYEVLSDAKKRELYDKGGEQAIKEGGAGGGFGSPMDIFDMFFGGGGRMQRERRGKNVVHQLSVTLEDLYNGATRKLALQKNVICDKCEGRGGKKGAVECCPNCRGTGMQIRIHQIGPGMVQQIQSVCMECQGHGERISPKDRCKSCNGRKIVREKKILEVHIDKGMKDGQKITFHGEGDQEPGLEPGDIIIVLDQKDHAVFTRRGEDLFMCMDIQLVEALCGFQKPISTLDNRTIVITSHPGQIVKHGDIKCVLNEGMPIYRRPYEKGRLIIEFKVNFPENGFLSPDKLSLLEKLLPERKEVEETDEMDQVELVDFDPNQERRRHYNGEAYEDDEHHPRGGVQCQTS
Chain of Peroxiredoxin-6 (Homo sapiens) (P30041 whole entry): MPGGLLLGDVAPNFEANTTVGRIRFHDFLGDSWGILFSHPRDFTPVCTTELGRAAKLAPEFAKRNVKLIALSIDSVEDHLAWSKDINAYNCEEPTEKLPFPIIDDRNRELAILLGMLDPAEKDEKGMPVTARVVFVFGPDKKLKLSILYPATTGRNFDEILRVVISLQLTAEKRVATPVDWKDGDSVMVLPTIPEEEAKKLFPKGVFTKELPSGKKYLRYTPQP
Chain of Long-chain-fatty-acid--CoA ligase 1 (Homo sapiens) (P33121 whole entry): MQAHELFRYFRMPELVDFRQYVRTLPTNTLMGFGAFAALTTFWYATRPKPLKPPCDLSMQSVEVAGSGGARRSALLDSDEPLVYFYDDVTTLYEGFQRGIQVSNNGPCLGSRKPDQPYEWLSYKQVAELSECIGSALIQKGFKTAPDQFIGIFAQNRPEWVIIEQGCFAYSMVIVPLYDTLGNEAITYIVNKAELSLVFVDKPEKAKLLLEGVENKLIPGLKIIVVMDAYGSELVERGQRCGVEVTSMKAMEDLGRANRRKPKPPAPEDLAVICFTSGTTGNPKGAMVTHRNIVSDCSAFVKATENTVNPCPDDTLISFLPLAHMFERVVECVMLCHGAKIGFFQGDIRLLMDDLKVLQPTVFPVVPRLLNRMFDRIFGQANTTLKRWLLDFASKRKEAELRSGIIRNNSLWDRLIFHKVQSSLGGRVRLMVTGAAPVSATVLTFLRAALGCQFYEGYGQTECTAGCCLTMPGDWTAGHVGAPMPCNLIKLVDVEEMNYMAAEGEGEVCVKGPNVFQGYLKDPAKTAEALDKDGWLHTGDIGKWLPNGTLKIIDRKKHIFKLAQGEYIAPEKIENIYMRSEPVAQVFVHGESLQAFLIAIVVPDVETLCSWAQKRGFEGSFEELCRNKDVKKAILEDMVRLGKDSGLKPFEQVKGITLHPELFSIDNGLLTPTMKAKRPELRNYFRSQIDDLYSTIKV

Consider `C=CC(=O)Nc1ccccc1Nc1nc(Nc2ccc(N3CCN(CCOCCOCCOCCNC(=O)CCCC[C@@H]4SC[C@@H]5NC(=O)N[C@@H]54)CC3)cc2)ncc1Cl`, for which the outcome in [1], in assay [2], in assay [3], in assay [4], in assay [5] and in assay [6] was Active. The result in [7], in assay [8], in assay [9], in [10] and in assay [11] was Active.
On to `C=CC(=O)Nc1ccccc1Oc1nc(Nc2cnn(CCOC)c2)ncc1Cl`, for which, in assay [12], the inhibition is -1.9%.

Usually inhibition stands for the drop in the measured response relative to a control, in per cent.

Source of the values: ChEMBL document CHEMBL4118021, “Studies of TAK1-centered polypharmacology with novel covalent TAK1 inhibitors” (Bioorg Med Chem, 2017).
